The inhibition is the share of the control response that was lost under treatment. One may read the IC50 as the concentration that inhibits the measured activity by half.

The source made the active and inactive calls. No cut-off for these calls is given here.

The target in assay [1] is T1, Fatty-acid amide hydrolase 1 (Homo sapiens) (UniProt O00519).
T1 sequence (whole entry): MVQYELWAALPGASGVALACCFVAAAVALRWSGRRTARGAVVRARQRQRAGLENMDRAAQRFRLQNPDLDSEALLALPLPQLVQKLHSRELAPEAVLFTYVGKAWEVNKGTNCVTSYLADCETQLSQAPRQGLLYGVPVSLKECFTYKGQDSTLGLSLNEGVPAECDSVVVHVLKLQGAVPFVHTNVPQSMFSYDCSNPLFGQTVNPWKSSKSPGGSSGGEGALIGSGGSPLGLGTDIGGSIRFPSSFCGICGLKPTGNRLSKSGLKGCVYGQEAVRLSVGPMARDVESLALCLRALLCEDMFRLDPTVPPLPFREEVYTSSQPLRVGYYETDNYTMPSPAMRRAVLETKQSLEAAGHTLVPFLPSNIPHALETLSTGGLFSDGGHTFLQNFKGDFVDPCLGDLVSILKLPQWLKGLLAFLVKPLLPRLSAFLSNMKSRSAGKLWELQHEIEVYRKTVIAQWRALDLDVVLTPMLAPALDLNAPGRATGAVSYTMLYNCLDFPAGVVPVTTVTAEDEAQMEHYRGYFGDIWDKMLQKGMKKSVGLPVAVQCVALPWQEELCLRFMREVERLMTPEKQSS
Description: Inhibition of human FAAH using [ethanolamine 1-3H] substrate assessed as radioactivity at 10 uM by liquid scintillation counting analysis. The gist of the method: (§1)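 Human recombinant enzyme screened at a single test concentration; percent inhibition is the mean of two independent experiments, each run in duplicate.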

The target in assay [2] is T2, Monoglyceride lipase (Homo sapiens) (UniProt Q99685).
T2 sequence (whole entry): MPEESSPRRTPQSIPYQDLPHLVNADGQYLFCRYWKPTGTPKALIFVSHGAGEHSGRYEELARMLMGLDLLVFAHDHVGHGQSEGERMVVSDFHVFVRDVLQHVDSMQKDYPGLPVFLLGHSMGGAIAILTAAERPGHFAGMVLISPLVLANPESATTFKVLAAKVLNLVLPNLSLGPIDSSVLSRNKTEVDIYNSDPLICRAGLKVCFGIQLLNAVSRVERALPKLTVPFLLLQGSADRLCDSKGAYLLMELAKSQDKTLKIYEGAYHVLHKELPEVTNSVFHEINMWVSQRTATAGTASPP
Description: Inhibition of human recombinant MAGL using 2-arachidonoylglycerol substrate assessed as arachidonic acid at 10 uM by HPLC analysis. An outline of the steps: as §1

For assay [3], the target named is T3, Monoglyceride lipase (Homo sapiens, UniProt Q99685).
T3 sequence (Q99685 whole entry): T2 sequence (whole entry)
Description: Inhibition of human recombinant MAGL using 2-arachidonoylglycerol substrate assessed as arachidonic acid by HPLC analysis.

The target in assay [4] is T4, Lysophosphatidylserine lipase ABHD12 (Homo sapiens) (UniProt Q8N2K0).
T4 sequence (whole entry): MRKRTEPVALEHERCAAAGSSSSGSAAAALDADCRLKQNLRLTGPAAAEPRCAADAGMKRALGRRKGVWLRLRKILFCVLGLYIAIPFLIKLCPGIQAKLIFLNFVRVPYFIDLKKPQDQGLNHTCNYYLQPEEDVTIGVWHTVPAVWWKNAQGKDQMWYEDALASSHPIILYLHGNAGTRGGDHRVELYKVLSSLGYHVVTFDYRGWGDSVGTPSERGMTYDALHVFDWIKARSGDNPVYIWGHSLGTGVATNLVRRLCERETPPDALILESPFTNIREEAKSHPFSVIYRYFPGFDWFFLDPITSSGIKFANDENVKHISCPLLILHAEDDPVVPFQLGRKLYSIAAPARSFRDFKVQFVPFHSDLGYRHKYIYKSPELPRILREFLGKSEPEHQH
Description: Inhibition of human ABHD12 containing pCMV6-XL4-hABHD12 transfected into HEK293 cells at 10 uM. The class given is cell-based.

Assay [5] addresses T3, Monoglyceride lipase. Description: Reversible inhibition of human recombinant MAGL using 2-arachidonoylglycerol substrate assessed as arachidonic acid after 90 mins by HPLC analysis.
The target in assay [6] is Cannabinoid receptor 2 (Homo sapiens) (UniProt P34972). Description: Agonist activity at human cannabinoid CB2 receptor introduced into CHO cells assessed as [35S]GTPgammaS binding relative to control. Format: functional, cell-based. An outline of the steps:
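[35S]GTPγS binding in membranes from CHO cells expressing hCB2R, test compound alone. Read-out is % of basal binding, mean (range), n = 2.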
On the technique in general: GTPγS resists hydrolysis and so accumulates on activated G proteins.

Assay [7] concerns the target Cannabinoid receptor 1 (Rattus norvegicus) (UniProt P20272). Description: Agonist activity at rat cerebellar membrane cannabinoid CB1 receptor assessed as [35S]GTPgammaS binding relative to control. Format: functional. An outline of the steps:
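[35S]GTPγS binding in rat cerebellar membranes, test compound alone at a single concentration. Read-out is % of basal binding, mean (range), n = 2.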

Assay [8] addresses T5, Fatty-acid amide hydrolase 1 (Homo sapiens, UniProt O00519).
T5 sequence (O00519 whole entry): T1 sequence (whole entry)
Description: Inhibition of human FAAH using [ethanolamine 1-3H] substrate assessed as radioactivity by liquid scintillation counting analysis.

Assay [9] addresses T6, Monoacylglycerol lipase ABHD6 (Homo sapiens, UniProt Q9BV23).
T6 sequence (Q9BV23 whole entry): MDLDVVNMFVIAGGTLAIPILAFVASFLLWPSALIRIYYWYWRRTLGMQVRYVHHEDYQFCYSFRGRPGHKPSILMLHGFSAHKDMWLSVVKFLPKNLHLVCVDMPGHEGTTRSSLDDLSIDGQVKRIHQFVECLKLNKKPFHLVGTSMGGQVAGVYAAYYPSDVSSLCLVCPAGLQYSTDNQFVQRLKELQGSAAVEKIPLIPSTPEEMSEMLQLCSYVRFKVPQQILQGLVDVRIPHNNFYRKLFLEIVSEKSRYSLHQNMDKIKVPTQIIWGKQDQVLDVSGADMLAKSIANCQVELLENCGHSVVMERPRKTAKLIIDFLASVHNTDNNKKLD
Description: Inhibition of human ABHD6 containing pCMV6-AC-hABHD6 transfected into HEK293 cells. The class given is cell-based.

Assay [10] addresses Histamine H1 receptor (Cavia porcellus, UniProt P31389). Description: Antagonist activity at histamine H1 receptor in guinea pig jejunum assessed as reduction in histamine-induced contractions. The conditions noted are these: read-out: pA2 (converted).
Assay [11] concerns the target T3, Monoglyceride lipase. Description: Reversible inhibition of human recombinant MAGL using 2-arachidonoylglycerol substrate assessed as arachidonic acid after 30 mins by HPLC analysis.
Assay [12] has as its target T3, Monoglyceride lipase. Description: Reversible inhibition of human recombinant MAGL using 2-arachidonoylglycerol substrate assessed as arachidonic acid after 10 mins by HPLC analysis.
Assay [13] addresses T3, Monoglyceride lipase. Description: Reversible inhibition of human recombinant MAGL using 2-arachidonoylglycerol substrate assessed as arachidonic acid after 60 mins by HPLC analysis.
Assay [14] addresses Cannabinoid receptor 1 (Rattus norvegicus) (UniProt P20272). Description: Antagonist activity at rat cerebellar membrane cannabinoid CB1 receptor assessed as HU210-evoked [35S]GTPgammaS binding response relative to control. Format: functional. Further details: scale not given: the % may be the effect or the level left. An outline of the steps: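 [35S]GTPγS binding in rat cerebellar membranes, test compound co-incubated with HU210 agonist. Expressed as % of the HU210-evoked response, mean (range), n = 2.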

Chain of Histamine H1 receptor (P31389 whole entry): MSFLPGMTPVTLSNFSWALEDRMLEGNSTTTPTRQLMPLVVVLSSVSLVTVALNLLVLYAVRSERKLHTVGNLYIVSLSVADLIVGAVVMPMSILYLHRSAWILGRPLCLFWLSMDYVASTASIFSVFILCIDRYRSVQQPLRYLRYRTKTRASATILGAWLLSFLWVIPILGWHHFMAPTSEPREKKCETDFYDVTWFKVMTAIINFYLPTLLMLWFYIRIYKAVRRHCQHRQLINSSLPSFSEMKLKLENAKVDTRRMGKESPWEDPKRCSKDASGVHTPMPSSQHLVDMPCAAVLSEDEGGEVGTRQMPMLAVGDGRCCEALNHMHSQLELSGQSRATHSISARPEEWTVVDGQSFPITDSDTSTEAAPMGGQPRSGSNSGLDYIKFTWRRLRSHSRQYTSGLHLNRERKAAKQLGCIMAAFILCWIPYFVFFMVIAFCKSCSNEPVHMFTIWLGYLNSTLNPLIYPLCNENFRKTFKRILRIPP
Chain of Cannabinoid receptor 1 (Rattus norvegicus) (P20272 whole entry): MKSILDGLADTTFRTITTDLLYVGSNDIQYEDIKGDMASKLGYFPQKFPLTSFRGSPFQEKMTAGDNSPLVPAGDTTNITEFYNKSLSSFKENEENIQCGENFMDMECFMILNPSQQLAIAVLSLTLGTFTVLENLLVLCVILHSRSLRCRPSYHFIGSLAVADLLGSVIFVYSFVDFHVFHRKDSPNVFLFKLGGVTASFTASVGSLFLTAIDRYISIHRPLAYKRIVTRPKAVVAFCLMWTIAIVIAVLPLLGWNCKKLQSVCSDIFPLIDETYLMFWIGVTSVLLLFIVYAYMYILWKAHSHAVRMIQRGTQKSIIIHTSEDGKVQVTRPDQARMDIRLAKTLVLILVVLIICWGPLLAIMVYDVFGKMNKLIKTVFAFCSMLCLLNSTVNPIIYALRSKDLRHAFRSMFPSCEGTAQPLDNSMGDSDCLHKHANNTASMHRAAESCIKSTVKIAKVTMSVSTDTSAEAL
Chain of Cannabinoid receptor 2 (Homo sapiens) (P34972 whole entry): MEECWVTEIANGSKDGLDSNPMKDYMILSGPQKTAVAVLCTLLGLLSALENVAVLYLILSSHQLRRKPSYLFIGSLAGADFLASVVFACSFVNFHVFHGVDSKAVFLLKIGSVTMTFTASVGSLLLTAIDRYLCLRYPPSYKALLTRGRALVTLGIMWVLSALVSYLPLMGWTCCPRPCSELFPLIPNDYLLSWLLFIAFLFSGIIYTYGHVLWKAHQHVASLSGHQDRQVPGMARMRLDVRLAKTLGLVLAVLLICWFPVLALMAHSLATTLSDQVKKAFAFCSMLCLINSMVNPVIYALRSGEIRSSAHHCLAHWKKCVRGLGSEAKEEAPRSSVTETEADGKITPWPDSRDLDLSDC

Take `CN(C(=O)N1CCC(=C2c3ccc(Cl)cc3CCc3cccnc32)CC1)c1ccccc1`: in assay [1], the inhibition was found to be 11%. Further, the inhibition entry in assay [2] was “inactive”.
The like results for `O=C(Oc1ccc([N+](=O)[O-])cc1)N1CCC(=C2c3ccc(Cl)cc3CCc3cccnc32)CC1` were, in that order, 6% and 27%.
For the molecule `O=C(N1CCC(=C2c3ccc(Cl)cc3CCc3cccnc32)CC1)n1nnc2ncccc21`, in assay [3], the IC50 came out at 98 nM. Besides, in assay [1], the inhibition turned out to be 30%.
The like results for `O=C(N1CCC(=C2c3ccc(Cl)cc3CCc3cccnc32)CC1)n1nnc2ccccc21` were, in that order, 208 nM and 22%.
Turning to `O=C(N1CCC(=C2c3ccc(Cl)cc3CCc3cccnc32)CC1)n1cncn1`, the inhibition result in assay [4] was “inactive”. Further, the IC50 in [5] was 309 nM; in assay [3], 46 nM; in assay [8] it was 7240 nM; in assay [9], 1780 nM; in [11] it was 224 nM; in assay [12], 209 nM. Moreover, in assay [13], the IC50 was 257 nM. The results for the Activity in [6], in [7] and in assay [14] were 101%, 90% and 80%, respectively. In assay [10], the Kb is 155 nM.
Consider `O=C(N1CCC(C(c2ccc3c(c2)OCO3)c2ccc3c(c2)OCO3)CC1)n1cncn1`, for which the IC50 in assay [3] worked out at 0.36 nM.
For `O=C(OC(C(F)(F)F)C(F)(F)F)N1CCC(=C2c3ccc(Cl)cc3CCc3cccnc32)CC1`, the 50% inhibitory concentration (IC50) in [3] amounted to 645 nM. The inhibition in [1] turned out to be 15%.
With `O=C(Oc1ccc([N+](=O)[O-])cc1[N+](=O)[O-])N1CCC(=C2c3ccc(Cl)cc3CCc3cccnc32)CC1`, the inhibition in assay [1] came out at 14%. Moreover, the inhibition entry in assay [2] is “inactive”.
The corresponding values for `CCOC(=O)N1CCC(=C2c3ccc(Cl)cc3CCc3cccnc32)CC1` are 11% and “inactive”.
The like results for `CN(C(=O)N1CCC(=C2c3ccc(Cl)cc3CCc3cccnc32)CC1)C1CCCCC1` were, in that order, “inactive” and “inactive”.
As for `O=C(N1CCC(=C2c3ccccc3C=Cc3ccccc32)CC1)n1cncn1`, in assay [4], the inhibition entry was “inactive”. Also, the results for the half-inhibitory concentration (IC50) in [3], in assay [8] and in [9] were 47 nM, 6910 nM and 750 nM, respectively. Further, the Kb in [10] is 316 nM.
Regarding `O=C(N1CCC(=C2c3ccc(Cl)cc3CCc3cccnc32)CC1)n1ccnc1`, the inhibition in assay [1] turned out to be 7%. For the same molecule, the inhibition result in assay [2] is “inactive”.
Consider `O=C(ON1C(=O)CCC1=O)N1CCC(=C2c3ccc(Cl)cc3CCc3cccnc32)CC1`, for which the IC50 in assay [3] came out at 2570 nM. Further, the inhibition in assay [1] was 12%.
For `O=C(NC1CCCCC1)N1CCC(=C2c3ccc(Cl)cc3CCc3cccnc32)CC1`, in [1], the inhibition came to 9%. For the same molecule, the inhibition result in assay [2] was “inactive”.
The like results for `O=[N+]([O-])c1ccc(SC(=S)N2CCC(=C3c4ccc(Cl)cc4CCc4cccnc43)CC2)c([N+](=O)[O-])c1` were, in that order, 12% and 14%.
